Test results as given in ChEMBL document CHEMBL1629533, “Identification of the spiro(oxindole-3,3'-thiazolidine)-based derivatives as potential p53 activity modulators” (J Med Chem, 2010).
Calls of active or inactive are those of the source. The rule behind the calls is not given here.

What was measured:
M14 [1] = test: Cytotoxicity against human M14 cells after 24 to 48 hrs by MTT assay; assay type: functional, cell-based
U-937 = test: Cytotoxicity against human U937 cells after 24 to 48 hrs by MTT assay; assay type: functional, cell-based
HEK293 = test: Cytotoxicity against transformed human HEK293 cells after 24 to 48 hrs by MTT assay; assay type: functional, cell-based
M14 [2] = test: Increase in p53 expression in human M14 cells at 3 uM after 24 to 48 hrs by Western blot; assay type: functional, cell-based
Summary of the method: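 M14 cells (1 × 10⁶ per flask), treated for 24 and 48 h. Lysed in ice-cold 50 mM Tris, 150 mM NaCl, 10 mM EDTA, 1% Triton with protease inhibitors. Equal protein run on 8-12% SDS-PAGE and blotted to nitrocellulose. Cytoplasmic p53 probed overnight at 4 °C, detected by HRP secondary and ECL, with tubulin as loading reprobe.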

M14 [3] = test: Induction of cell morphology impairment in human M14 cells at cytotoxic IC50 concentration by phase contrast microscopy; assay type: functional, cell-based
Summary of the method: (§1)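 Logarithmically growing M14 cells plated at 10⁵ cells/mL, with compound added after 24 h and vehicle controls alongside. Followed by inverted phase-contrast time-lapse microscopy at 37 °C under 5% CO₂, images taken hourly for up to 72 h. Rounding, blebbing and detachment scored at 10, 24 and 48 h.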

M14 [4] = test: Induction of apoptosis in human M14 cells assessed as PARP cleavage at 0.1 to 0.3 uM after 16 hrs by Western blot; assay type: functional, cell-based
Summary of the method: (§2)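 M14 cells (1 × 10⁶ per flask) exposed 16 and 24 h, then lysed in ice-cold Triton lysis buffer with protease inhibitors. Equal protein run on 8-12% SDS-PAGE and blotted to nitrocellulose. Probed overnight at 4 °C for cleaved active caspase-3 subunits or PARP cleavage (85 kDa fragment), with HRP secondary and ECL read-out. Tubulin reprobe.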

M14 [5] = test: Induction of cell morphology impairment in human M14 cells assessed as cell detachment at cytotoxic IC50 concentration after 48 hrs by phase contrast microscopy
M14 [6] = test: Induction of cell morphology impairment in human M14 cells assessed as emergence of round and damaged cells at cytotoxic IC50 concentration after 10 hrs by phase contrast microscopy; assay type: functional, cell-based; summary of the method: as §1
M14 [7] = test: Induction of apoptosis in human M14 cells assessed as caspase-3 activation at 0.1 to 0.3 uM after 16 hrs by Western blot; assay type: functional, cell-based; summary of the method: as §2
M14 [8] = test: Increase in p53 expression in human M14 cells at 0.3 uM after 24 to 48 hrs by Western blot; assay type: functional, cell-based
Summary of the method: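 M14 cells (1 × 10⁶ per flask) treated 24 and 48 h alongside untreated controls. Lysed in ice-cold Tris/NaCl/EDTA/1% Triton buffer with protease inhibitors. Equal protein run on 8-12% SDS-PAGE and blotted to nitrocellulose. Blocked in milk/Tween-TBS, anti-p53 overnight at 4 °C, HRP secondary, ECL detection. Cytoplasmic p53 read, with tubulin as reprobe.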

M14 [9] = test: Effect on cell cycle progression in human M14 cells at 1 uM after 24 hrs by flow cytometry; assay type: functional, cell-based
Summary of the method: (§3)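 M14 cells at 2,5 × 10⁵ cells/mL in 12-well plates, treated 24 h (vehicle controls run alongside). Cells were trypsinised, washed in PBS and stained with propidium iodide in 0.1% sodium citrate/0.1% Triton X-100 at 4 °C for 30 min in the dark. FACScan analysis gave the percentage of cells in G0/G1, S and G2/M. Hypodiploid nuclei were scored as apoptotic.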

M14 [10] = test: Effect on cell cycle progression in human M14 cells at 0.3 uM after 24 hrs by flow cytometry; assay type: functional, cell-based; summary of the method: as §3
M14 [11] = test: Induction of apoptosis in human M14 cells at 1 to 5 uM after 24 hrs; assay type: functional, cell-based
M14 [12] = test: Cell cycle arrest in human M14 cells assessed as decrease in G0/G1 phase accumulation at 3 uM after 24 hrs by flow cytometry; assay type: functional; design: scale not given: the % may be the effect or the level left
Summary of the method: (§4)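 Trypsinized, washed in PBS, stained in the dark at 4 °C for 30 min with 0.1% sodium citrate, 0.1% Triton X-100 and propidium iodide. Analyzed by FACScan flow cytometry. Phase distribution (G0/G1, S, G2/M) given as percentage of cells.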

M14 [13] = test: Cell cycle arrest in human M14 cells assessed as accumulation at G2 phase at 3 uM after 24 hrs by flow cytometry; assay type: functional; summary of the method: as §4
M14 [14] = test: Induction of apoptosis in human M14 cells assessed as caspase-3 activation at supra cytotoxic IC50 concentration after 16 to 24 hrs by Western blot; assay type: functional, cell-based
M14 [15] = test: Cell cycle arrest in human M14 cells assessed as accumulation at G2/M phase at 3 uM after 24 hrs by flow cytometry; assay type: functional, cell-based; summary of the method: as §4

SMILES	IC50 (M14 [1])	IC50 (U-937)	IC50 (HEK293)	further results
CC1(C)CCC(N2C(=O)[C@@H]3CS[C@]4(C(=O)Nc5ccccc54)N3C2=O)CC1	7.07 µM	2.61 µM	4.22 µM	–
COc1cc(CN2C(=O)[C@@H]3CS[C@]4(C(=O)N(C(=O)c5ccc(Cl)cc5)c5ccc(C)cc54)N3C2=O)cc(OC)c1OC	8.14 µM	3.11 µM	4.71 µM	–
CN1C(=O)[C@]2(SC[C@H]3C(=O)N(Cc4ccc(Cl)cc4)C(=O)N32)c2ccccc21	2.47 µM	2.91 µM	2.11 µM	–
Cc1ccc2c(c1)[C@@]1(SC[C@H]3C(=O)N(Cc4ccc(Cl)cc4)C(=O)N31)C(=O)N2	6.65 µM	3.31 µM	3.88 µM	Activity (M14 [2]): Active
Cc1ccc(CN2C(=O)[C@@H]3CS[C@]4(C(=O)Nc5ccc(Br)cc54)N3C2=O)cc1	10.2 µM	6.23 µM	7.61 µM	–
CC1(C)CCC(N2C(=O)[C@@H]3CS[C@]4(C(=O)Nc5ccc(Br)cc54)N3C2=O)CC1	> 40 µM	> 40 µM	> 40 µM	–
CN1C(=O)[C@]2(SC[C@H]3C(=O)N(Cc4ccccc4)C(=O)N32)c2ccccc21	6.37 µM	2.89 µM	3.98 µM	–
Cc1ccc(CN2C(=O)[C@@H]3CS[C@]4(C(=O)Nc5ccc(C)cc54)N3C2=O)cc1	3.39 µM	2.77 µM	3.01 µM	–
Cc1ccc(C(=O)N2C(=O)[C@]3(SC[C@H]4C(=O)N(Cc5ccc(Cl)cc5)C(=O)N43)c3ccccc32)cc1	2.08 µM	2.01 µM	2.5 µM	–
O=C1[C@@H]2CS[C@]3(C(=O)N(C(=O)c4ccccc4)c4ccccc43)N2C(=O)N1Cc1ccc(Cl)cc1	3.25 µM	3.12 µM	3.5 µM	–
COc1cc(CN2C(=O)[C@@H]3CS[C@]4(C(=O)Nc5ccc(Br)cc54)N3C2=O)cc(OC)c1OC	11 µM	5.02 µM	9.31 µM	–
O=C1[C@@H]2CS[C@]3(C(=O)Nc4ccc(Br)cc43)N2C(=O)N1Cc1ccc(Cl)cc1	7.06 µM	5.01 µM	7.13 µM	–
Cc1ccc(CN2C(=O)[C@@H]3CS[C@]4(C(=O)N(C)c5ccccc54)N3C2=O)cc1	31.8 µM	16.8 µM	10.7 µM	–
CN1C(=O)[C@]2(SC[C@H]3C(=O)N(C4CCC(C)(C)CC4)C(=O)N32)c2ccccc21	> 40 µM	> 40 µM	> 40 µM	–
CCCC(=O)N1C(=O)[C@]2(SC[C@H]3C(=O)N(Cc4cc(OC)c(OC)c(OC)c4)C(=O)N32)c2cc(C)ccc21	7.4 µM	4.1 µM	4.42 µM	–
COc1cc(CN2C(=O)[C@@H]3CS[C@]4(C(=O)N(C)c5ccccc54)N3C2=O)cc(OC)c1OC	7.66 µM	5.7 µM	6.01 µM	–
Cc1ccc2c(c1)[C@@]1(SC[C@H]3C(=O)N(Cc4ccccc4)C(=O)N31)C(=O)N2	3.88 µM	2.09 µM	3.3 µM	–
O=C1[C@@H]2CS[C@]3(C(=O)Nc4ccccc43)N2C(=O)N1Cc1ccc(Cl)cc1	0.53 µM	0.87 µM	0.44 µM	Activity (M14 [3]): Active; Activity (M14 [4]): Active; Activity (M14 [5]): Active; Activity (M14 [6]): Active; Activity (M14 [7]): Active; Activity (M14 [8]): Active; Activity (M14 [9]): inactive; Activity (M14 [10]): inactive
Cc1ccc2c(c1)[C@@]1(SC[C@H]3C(=O)N(C4CCC(C)(C)CC4)C(=O)N31)C(=O)N2	19.1 µM	12.5 µM	16 µM	–
COc1cc(CN2C(=O)[C@@H]3CS[C@]4(C(=O)Nc5ccc(C)cc54)N3C2=O)cc(OC)c1OC	2.4 µM	2.06 µM	2.04 µM	Activity (M14 [3]): Active; Activity (M14 [11]): inactive; Activity (M14 [5]): Active; Activity (M14 [12]): 20%; Activity (M14 [13]): 47%; Activity (M14 [14]): inactive; Activity (M14 [6]): Active; Activity (M14 [15]): Active
O=C1[C@@H]2CS[C@]3(C(=O)Nc4ccccc43)N2C(=O)N1Cc1ccccc1	10.6 µM	3.9 µM	4.8 µM	–
Cc1ccc(CN2C(=O)[C@@H]3CS[C@]4(C(=O)Nc5ccccc54)N3C2=O)cc1	13.3 µM	5.91 µM	4.53 µM	–
COc1cc(CN2C(=O)[C@@H]3CS[C@]4(C(=O)N(C(=O)c5ccccc5)c5ccc(C)cc54)N3C2=O)cc(OC)c1OC	7.84 µM	4.31 µM	4.22 µM	–
O=C1[C@@H]2CS[C@]3(C(=O)N(C(=O)c4ccc(Cl)cc4)c4ccccc43)N2C(=O)N1Cc1ccc(Cl)cc1	3.37 µM	2.61 µM	5.01 µM	–
CCCC(=O)N1C(=O)[C@]2(SC[C@H]3C(=O)N(Cc4ccc(Cl)cc4)C(=O)N32)c2ccccc21	2.04 µM	2.1 µM	2.01 µM	–
COc1cccc2c1C(=O)c1c(O)c3c(c(O)c1C2=O)C[C@@](O)(C(=O)CO)C[C@@H]3O[C@H]1C[C@H](N)[C@H](O)[C@H](C)O1 [DOXORUBICIN]	1 µM	0.8 µM	0.9 µM	–
COc1cc(CN2C(=O)[C@@H]3CS[C@]4(C(=O)Nc5ccccc54)N3C2=O)cc(OC)c1OC	4.73 µM	2.51 µM	3.8 µM	–
O=C1[C@@H]2CS[C@]3(C(=O)Nc4ccc(Br)cc43)N2C(=O)N1Cc1ccccc1	12 µM	7.58 µM	8.48 µM	–
COc1cc(CN2C(=O)[C@@H]3CS[C@]4(C(=O)N(C(=O)c5ccc(C)cc5)c5ccc(C)cc54)N3C2=O)cc(OC)c1OC	5.95 µM	2.42 µM	3.81 µM	–
